Laboratory results published in ChEMBL document CHEMBL1147498, “6-aryl-2,4-dioxo-5-hexenoic acids, novel integrase inhibitors active against HIV-1 multiplication in cell-based assays” (Bioorg Med Chem Lett, 2004).
Several values for one entry are separate records, joined by “and”; a condition that tells them apart may be missing. Identical values can stand only once.

Legend:
[1] = (§1) Cytotoxic concentration required to reduce the viability of mock-infected cells was determined by using MTT assay
In short: (§2)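 Viability of mock-infected cells read by MTT, run in parallel with the antiviral assay. Value is the dose giving a 50% loss of viability. Mean of three independent determinations.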

MT4 = assay: Effective concentration required to reduce the exponential growth of MT-4/KB cells; assay type: functional, cell-based; conditions: Homo sapiens
In short: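 Cell-based HIV-1 multiplication assay in MT-4 cells, run in parallel with cytotoxicity on mock-infected cells. Value is the concentration giving 50% reduction of exponential growth of MT-4/KB cells. Mean of three independent determinations.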

[2] = target: Human immunodeficiency virus type 1 integrase (Human immunodeficiency virus 1, UniProt Q7ZJM1); assay: Inhibitory activity against HIV-1 integrase.
Chain of Human immunodeficiency virus type 1 integrase (Q7ZJM1 whole entry): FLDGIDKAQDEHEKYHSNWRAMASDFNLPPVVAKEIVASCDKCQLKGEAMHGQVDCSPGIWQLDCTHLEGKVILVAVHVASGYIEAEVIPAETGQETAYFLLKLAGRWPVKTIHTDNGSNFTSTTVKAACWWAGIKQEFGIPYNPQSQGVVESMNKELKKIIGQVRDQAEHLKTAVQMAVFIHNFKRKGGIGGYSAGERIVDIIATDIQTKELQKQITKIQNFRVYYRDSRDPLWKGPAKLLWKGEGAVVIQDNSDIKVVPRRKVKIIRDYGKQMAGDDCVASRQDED

[3] = as §1; assay type: functional; in short: as §2
[4] = Selectivity index was determined; assay type: functional

O=C(/C=C/c1cccn1Cc1ccc(Cl)cc1)CC(=O)C(=O)O
CC50 [1]: 95 µM | EC50 (MT4): > 95 µM | IC50 [2]: 50 µM and 65 µM

O=C(O)C(=O)CC(=O)c1cccn1Cc1ccc(F)cc1
EC50 (MT4): 1.5 µM

O=C(/C=C/c1cccn1Cc1ccc([N+](=O)[O-])cc1)CC(=O)C(=O)O
CC50 [3]: 33 µM | EC50 (MT4): > 33 µM | IC50 [2]: 76 µM and 92 µM

Cc1ccc(Cn2cccc2/C=C/C(=O)CC(=O)C(=O)O)cc1
CC50 [1]: 41 µM | EC50 (MT4): > 41 µM

CCOC(=O)C(=O)CC(=O)/C=C/c1cccn1Cc1ccc(OC)cc1
CC50 [1]: 27 µM | EC50 (MT4): > 27 µM

CCOC(=O)C(=O)CC(=O)/C=C/c1cccn1Cc1ccc([N+](=O)[O-])cc1
CC50 [1]: 31 µM | EC50 (MT4): > 31 µM | IC50 [2]: 57 µM and 45 µM

CCOC(=O)C(=O)CC(=O)/C=C/c1cccn1Cc1ccc(Cl)cc1
CC50 [1]: 52 µM | EC50 (MT4): > 52 µM

COc1ccc(Cn2cccc2/C=C/C(=O)CC(=O)C(=O)O)cc1
CC50 [1]: 78 µM | EC50 (MT4): > 78 µM

O=C(/C=C/c1cccn1Cc1ccccc1)CC(=O)C(=O)O
CC50 [1]: 61 µM | EC50 (MT4): 1.5 µM

O=C(/C=C/c1cccn1Cc1ccc(F)cc1)CC(=O)C(=O)O
CC50 [1]: 80 µM | EC50 (MT4): 11 µM | Selectivity index [4]: 7.3 | IC50 [2]: 61 µM and 72 µM

CCOC(=O)C(=O)CC(=O)/C=C/c1cccn1Cc1ccc(F)cc1
CC50 [1]: 55 µM | EC50 (MT4): 12 µM

CCOC(=O)C(=O)CC(=O)/C=C/c1cccn1Cc1ccc(C)cc1
CC50 [1]: 7 µM | EC50 (MT4): > 7 µM

CCOC(=O)C(=O)CC(=O)/C=C/c1cccn1Cc1ccccc1
CC50 [1]: 17 µM
